The first experiment deals with GABA-A receptor; anion channel. The experiment is described as follows: In vitro inhibition of [3H]diazepam binding to benzodiazepine receptor in rat cerebral cortical membrane. Format: cell membranes.
By Ki is commonly meant the dissociation constant of the complex between target and ligand, obtained from inhibition or displacement. On to `COC(=O)c1cc2c([nH]c3ccccc32)c(-c2ccccc2)n1`, for which the inhibition constant Ki was determined as 3.89 µM.
For `CN(C)CCc1c[nH]c2ccc(O)cc12` [BUFOTENINE], the inhibition constant Ki is over 100 µM.
For `COC(=O)c1cc2c(cn1)[nH]c1ccccc12` [BETA-CCM], the affinity corresponds to a Ki of 0.00105 µM.
On to `CC(O)c1cc2c3ccccc3nc-2c[nH]1` (configuration not stated), for which the affinity corresponds to a Ki of 3.16 µM.
On to `COC(=O)C(Cc1c[nH]c2ccccc12)N(C)C` (configuration not stated), for which the inhibition constant (Ki) is over 100 µM.
As to `Cc1nccc2c1[nH]c1ccccc12` [HARMAN], the inhibitory constant (Ki) is 12.4 µM.
As to `COC(=O)c1cnc2ccccc2c1`, the Ki is over 100 µM.
Turning to `COC(=O)c1cc2c3ccccc3n(C)c2cn1`, the Ki is over 50 µM.
`O=C(O)C1Cc2c([nH]c3ccccc23)C(c2ccccc2)N1` (configuration not stated) returned a Ki of 6.11 µM.
Take `CCCOC(=O)c1cc2c(cn1)[nH]c1ccccc12`: the inhibition constant (Ki) was 0.001 µM.
Take `O=C(O)c1cnc2ccccc2c1`: the Ki was over 100 µM.
With `O=Cc1cccnc1` [NICOTINALDEHYDE], the inhibitory constant (Ki) was over 100 µM.
Consider `CC(=O)c1ccccn1`, for which the inhibition constant (Ki) is over 100 µM.
In turn, `O=Cc1cc2c3ccccc3nc-2c[nH]1` had a Ki of 0.0623 µM.
Still for that read-out and setting: the result for `COC(=O)C1CC2=C(C(c3ccccc3)N1)N(C)c1ccccc1C2` (configuration not stated) reads over 100 µM; that for `C1=Cc2c([nH]c3ccccc23)CN1`, over 100 µM; that for `O=Cc1cnc2ccccc2c1`, over 100 µM.
As for `OCc1cc2c3ccccc3nc-2c[nH]1`, the affinity corresponds to a Ki of 1.47 µM.
Same read-out and setting: the result for `c1ccc2cnccc2c1` [ISOQUINOLINE] reads over 100 µM; that for `CCc1nc(C(=O)OC)cc2c1[nH]c1ccccc12`, 7.54 µM.
On the same count and under the same terms, in the case of `COC(=O)C1Cc2c([nH]c3ccc(O)cc23)CN1` (configuration not stated) it was 0.573 µM; in that of `COC(=O)C1Cc2c([nH]c3ccccc23)C(c2ccccc2)N1` (stereo in doubt; 49), 54 µM.
Compound `O=Cc1ccccn1` [2-PYRIDINECARBOXALDEHYDE] displayed an inhibition constant (Ki) of over 100 µM.
Regarding `COc1cc2c(cc1OC)CNCC2`, the Ki was over 100 µM.
In the case of `Oc1ccc2[nH]c3c(c2c1)C=CNC3`, the Ki is over 100 µM.
`CN(C)CCc1c[nH]c2ccccc12` registered a Ki of over 100 µM.
`CCC1NC(C(=O)OC)Cc2c1[nH]c1ccc(O)cc21` (stereo in doubt; 14a) returned an inhibitory constant (Ki) of over 100 µM.
The same measure, in the same setting: the result for `COC(=O)C1Cc2ccccc2CN1` (configuration not stated) reads over 100 µM; that for `COC(=O)C1=Cc2c([nH]c3ccccc23)C(c2cccnc2)N1` (configuration not stated), 6.25 µM; that for `c1ccc2c(c1)[nH]c1cnccc12` [NORHARMANE], 1.62 µM.
As for `CC(=O)c1cc2c3ccccc3nc-2c[nH]1`, the affinity corresponds to a Ki of 0.058 µM.
`Oc1cc2c(cc1O)CNCC2` registered a Ki of over 100 µM.
As for `CCOC(=O)c1cc2c(cn1)[nH]c1ccccc12`, the inhibition constant Ki came out at 0.0011 µM.
Compound `O=C(O)C1Cc2ccccc2CN1` (configuration not stated) gave a Ki of over 100 µM.
`CN1C=Cc2c([nH]c3ccccc23)C1`: the inhibitory constant (Ki) was over 100 µM.
`COC(=O)c1cc2ccccc2cn1` yielded a Ki of 13.2 µM.
Compound `COc1ccc2[nH]c3c(c2c1)C=CNC3` came in with a Ki of over 500 µM.
Same read-out and setting: in the case of `COC(=O)c1cc2c(cn1)[nH]c1ccc(O)cc12` it was 0.00266 µM; in that of `COC(=O)C1Cc2c([nH]c3ccccc23)C(C)N1` (configuration not stated), over 50 µM; in that of `COC(=O)C1Cc2c([nH]c3ccccc23)C(CO)N1` (stereo in doubt; 18), 0.51 µM.
The compound `O=C(O)c1cc2c3ccccc3nc-2c[nH]1` displayed an inhibitory constant (Ki) of 24 µM.
In the case of `CCC1NC(C(=O)OC)Cc2c1[nH]c1ccccc21` (configuration not stated), the Ki was over 100 µM.
Same read-out and setting: the result for `COC(=O)C1Cc2c([nH]c3ccccc23)C(CO)N1` (stereo in doubt; 17) reads 5 µM; that for `COC(=O)C1Cc2c([nH]c3ccccc23)C(c2ccccc2)N1` (stereo in doubt; 60), 174 µM.
For `CCC1NC(C(=O)OC)Cc2c1[nH]c1ccc(O)cc21` (stereo in doubt; 14a+14b), the inhibitory constant (Ki) is 39 µM. Compared with the last compound, the Ki is about 4.5-fold lower.
Still for that read-out and setting: the result for `CCC1NC(C(=O)OC)=Cc2c1n(C)c1ccccc21` (configuration not stated) reads over 100 µM.

A further experiment concerns the target T1, GABA-A receptor; anion channel (Rattus norvegicus) (UniProt O09028+P15431+P18506+P18508+P19969+P20236+P23574+P23576+P28471+P28473+P30191+P62813+P63079+P63138+Q91ZM7+Q9ES14).
For orientation: Hill coefficient means a measure of the steepness of the concentration-response curve. `CCOC(=O)c1cc2c(cn1)[nH]c1ccccc12` had a Hill coefficient of 0.74.

Another experiment concerns the target T1, GABA-A receptor; anion channel (Rattus norvegicus). The experiment is described as follows: Hill coefficient for inhibition of ~2 nM [3H]diazepam binding to GABA-A benzodiazepine receptor of rat cerebral cortical membrane. In a few lines:
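Rat cerebral cortex tissue was homogenized in 100 volumes of 50 mM Tris-HCl pH 7.4 and washed three times by centrifugation at 20000g. […] Hill coefficients came from least mean squares regression of the inhibition curves.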
In turn, `COC(=O)c1cc2c(cn1)[nH]c1ccccc12` [BETA-CCM] registered a Hill coefficient of 0.7.
In turn, `O=Cc1cc2c3ccccc3nc-2c[nH]1` returned a Hill coefficient of 0.93.
As to `OCc1cc2c3ccccc3nc-2c[nH]1`, the Hill coefficient stood at 0.93.
For the compound `CC(=O)c1cc2c3ccccc3nc-2c[nH]1`, the Hill coefficient is 0.73.
For `O=C(O)c1cc2c3ccccc3nc-2c[nH]1`, the Hill coefficient was 0.72.
